The results in this text go back to ChEMBL document CHEMBL1154626, “Novel, potent, and selective quinoxaline-based 5-HT(3) receptor ligands. 1. Further structure-activity relationships and pharmacological characterization” (J Med Chem, 2009).

pEC50, pIC50, pKi: −log10 of the molar value.

Series [1] concerns the target T1, 5-hydroxytryptamine receptor 3A (Cavia porcellus, UniProt O70212).
T1 sequence (O70212 whole entry): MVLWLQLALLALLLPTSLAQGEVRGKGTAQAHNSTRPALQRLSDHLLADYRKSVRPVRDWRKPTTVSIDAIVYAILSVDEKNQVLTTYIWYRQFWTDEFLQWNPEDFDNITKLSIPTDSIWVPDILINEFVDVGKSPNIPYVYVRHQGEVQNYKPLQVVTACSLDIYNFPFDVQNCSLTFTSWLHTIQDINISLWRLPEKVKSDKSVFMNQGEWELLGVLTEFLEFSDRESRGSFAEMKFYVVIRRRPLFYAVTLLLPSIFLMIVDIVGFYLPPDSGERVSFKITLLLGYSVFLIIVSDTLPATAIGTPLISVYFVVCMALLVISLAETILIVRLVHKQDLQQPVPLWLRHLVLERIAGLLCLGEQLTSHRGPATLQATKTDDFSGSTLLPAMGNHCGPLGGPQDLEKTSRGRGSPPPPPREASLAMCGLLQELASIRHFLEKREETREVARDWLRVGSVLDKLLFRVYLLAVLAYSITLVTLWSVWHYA
The experiment in a line: Intrinsic activity at 5HT3 receptor in spontaneously beating guinea pig right atrium assessed as positive chronotropic potency relative to serotonin.

The target in series [2] is T2, 5-hydroxytryptamine receptor 3A (Rattus norvegicus, UniProt P35563).
T2 sequence (P35563 whole entry): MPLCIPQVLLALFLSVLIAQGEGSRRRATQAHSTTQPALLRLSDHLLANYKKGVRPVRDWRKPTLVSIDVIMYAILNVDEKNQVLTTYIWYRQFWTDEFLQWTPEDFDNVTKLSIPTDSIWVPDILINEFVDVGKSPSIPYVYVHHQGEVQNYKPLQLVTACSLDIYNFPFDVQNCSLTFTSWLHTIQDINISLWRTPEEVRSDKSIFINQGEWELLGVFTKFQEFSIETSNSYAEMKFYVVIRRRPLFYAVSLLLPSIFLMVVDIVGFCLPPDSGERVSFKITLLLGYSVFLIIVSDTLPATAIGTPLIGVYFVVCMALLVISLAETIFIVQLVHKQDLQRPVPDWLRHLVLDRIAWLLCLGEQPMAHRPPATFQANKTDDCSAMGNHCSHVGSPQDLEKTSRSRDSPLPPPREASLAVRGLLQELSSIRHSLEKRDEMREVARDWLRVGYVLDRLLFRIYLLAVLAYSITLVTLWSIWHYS
Nature of the series: Displacement of [3H]LY278584 from 5HT3 receptor in rat cortical homogenate. As to conditions: read-out: Ki; call rule not given here. In outline:
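Rat cortical homogenate, competition against [3H]LY278584 binding. Ki is the concentration giving half-maximal inhibition of binding, as the mean ± S.E.M. of three determinations.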
In general terms: Loss of bound radioactivity is the signal in a displacement assay; it reports binding, not function.

For series [3], the system named is Rattus norvegicus. The experiment in a line: Agonist activity at 5HT3 receptor in iv dosed Sprague-Dawley rat assessed as induction of bradycardia measured after 5 to 30 mins post-treatment by von Bezold-Jarisch reflex test. It is filed as functional. Summed up:
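Urethane-anesthetized rats, compound given iv. Agonism was scored as the compound itself evoking the von Bezold-Jarisch reflex (bradycardia). Antagonism was tested by giving the compound iv 5, 15 or 30 min before phenylbiguanide (PBG) and scoring the reduction of PBG-evoked bradycardia. ED50 is the dose giving half of the maximal bradycardia evoked by the same compound.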

The target in series [4] is T1, 5-hydroxytryptamine receptor 3A. The experiment in a line: Antagonist activity at 5HT3 receptor in spontaneously beating guinea pig right atrium assessed as inhibition of serotonin-induced maximum response by noncompetitive binding assay. Format: tissue-based, Cardiac atrium. To be noted: for pIC50: read-out: IC50. Summed up: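 Spontaneously beating guinea pig right atria, exposed 30 min to test compound at 10 μM, followed by cumulative 5-HT log concentration-response curves versus control. Mean ± SEM of five to seven observations.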

Series [5] concerns Brain. Nature of the series: Drug level in rat brain at 0.5 mg/kg, iv. Format: ADME, organism-based. On the set-up: dose 0.5 mg/kg, route intravenous. As to conditions: in vivo. In outline:
(§1)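 Rats dosed iv at 0.25–1 mg/kg and sacrificed 30 min after injection. Mean ± SEM of three animals. Brain/plasma ratio assumes 1 g tissue equals 1 mL water.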

Series [6] in a line: Ratio of drug level from brain to plasma in rat at 1 mg/kg, iv. It is filed as ADME, organism-based. Also noted: dose 1 mg/kg, route intravenous. In outline:
(§2)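 Rats given a single iv injection (0.25–1 mg/kg) and killed 30 min afterwards. Brain/plasma ratio calculated assuming 1 g tissue equals 1 mL water. Three animals per dose, mean ± SEM.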

Series [7] deals with Rattus norvegicus. The experiment in a line: Plasma concentration in rat at 0.25 mg/kg, iv. Format: ADME, organism-based. As to conditions: in vivo. Also noted: dose 0.25 mg/kg, route intravenous. Summed up:
as §1

In series [8] the target is 5-hydroxytryptamine receptor 4 (Cavia porcellus, UniProt O70528). The experiment in a line: Displacement of [3H]GR-113808 from 5HT4 receptor in guinea pig striatum.
Sequence of 5-hydroxytryptamine receptor 4 (O70528 whole entry): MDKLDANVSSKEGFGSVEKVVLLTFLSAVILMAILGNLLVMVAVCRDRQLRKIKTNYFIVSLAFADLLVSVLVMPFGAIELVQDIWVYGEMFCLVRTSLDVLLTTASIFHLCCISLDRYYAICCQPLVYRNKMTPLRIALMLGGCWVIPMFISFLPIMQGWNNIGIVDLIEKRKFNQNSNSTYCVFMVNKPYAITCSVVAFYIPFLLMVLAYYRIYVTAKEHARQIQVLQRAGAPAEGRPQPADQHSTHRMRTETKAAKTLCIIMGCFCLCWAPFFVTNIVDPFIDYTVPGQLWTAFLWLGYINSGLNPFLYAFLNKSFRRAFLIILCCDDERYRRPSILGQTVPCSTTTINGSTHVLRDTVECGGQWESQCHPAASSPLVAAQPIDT
The target in series [9] is T1, 5-hydroxytryptamine receptor 3A. Nature of the series: Agonist activity at 5HT3 receptor in voltage-stimulated guinea pig left atrium assessed as positive inotropic potency. It is filed as functional, tissue-based, Cardiac atrium.
Series [10] relates to Brain. The experiment in a line: Drug level in rat brain at 1 mg/kg, iv. It is filed as ADME, organism-based. Also noted: dose 1 mg/kg, route intravenous. As to conditions: read-out: Drug uptake, in vivo. Summed up: as §1
Series [11] is described as follows: Ratio of drug level from brain to plasma in rat at 0.5 mg/kg, iv. Format: ADME, organism-based. On the set-up: dose 0.5 mg/kg, route intravenous. In outline:
as §2

For series [12], the target named is D(1A) dopamine receptor (Rattus norvegicus, UniProt P18901). Nature of the series: Displacement of [3H]SCH-23390 from dopamine D1 receptor in rat striatum.
Sequence of D(1A) dopamine receptor (P18901 whole entry): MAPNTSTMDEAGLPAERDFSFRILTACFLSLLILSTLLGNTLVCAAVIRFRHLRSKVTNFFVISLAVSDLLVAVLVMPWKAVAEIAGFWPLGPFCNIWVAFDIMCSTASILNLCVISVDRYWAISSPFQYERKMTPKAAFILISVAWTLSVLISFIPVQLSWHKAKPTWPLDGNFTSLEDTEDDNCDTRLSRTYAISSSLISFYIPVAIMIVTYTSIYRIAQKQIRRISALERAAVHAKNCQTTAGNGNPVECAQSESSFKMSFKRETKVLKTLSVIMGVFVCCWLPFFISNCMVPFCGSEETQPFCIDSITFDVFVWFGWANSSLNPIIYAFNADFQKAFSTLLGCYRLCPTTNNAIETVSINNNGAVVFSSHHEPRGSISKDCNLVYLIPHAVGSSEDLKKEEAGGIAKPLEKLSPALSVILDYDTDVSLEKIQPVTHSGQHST
Series [13] deals with T3, 5-hydroxytryptamine receptor 1A (Rattus norvegicus, UniProt P19327).
T3 sequence (P19327 whole entry): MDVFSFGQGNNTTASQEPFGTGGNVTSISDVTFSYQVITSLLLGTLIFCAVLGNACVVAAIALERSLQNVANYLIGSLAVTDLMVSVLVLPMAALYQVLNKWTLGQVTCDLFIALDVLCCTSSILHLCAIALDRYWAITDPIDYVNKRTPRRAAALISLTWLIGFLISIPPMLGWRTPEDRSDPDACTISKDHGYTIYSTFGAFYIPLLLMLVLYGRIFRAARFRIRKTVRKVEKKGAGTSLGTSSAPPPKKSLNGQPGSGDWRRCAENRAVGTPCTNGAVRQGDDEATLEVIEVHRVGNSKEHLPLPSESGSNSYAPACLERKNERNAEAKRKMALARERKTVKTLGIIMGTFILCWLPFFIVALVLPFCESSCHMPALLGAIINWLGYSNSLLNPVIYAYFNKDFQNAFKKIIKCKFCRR
The experiment in a line: Displacement of [3H]8-OHDPAT from 5HT1A receptor in rat hippocampus. Format: tissue-based.

In series [14] the target is D(2) dopamine receptor (Rattus norvegicus, UniProt P61169). The experiment in a line: Displacement of [3H]spiperone from dopamine D2 receptor in rat striatum.
Sequence of D(2) dopamine receptor (P61169 whole entry): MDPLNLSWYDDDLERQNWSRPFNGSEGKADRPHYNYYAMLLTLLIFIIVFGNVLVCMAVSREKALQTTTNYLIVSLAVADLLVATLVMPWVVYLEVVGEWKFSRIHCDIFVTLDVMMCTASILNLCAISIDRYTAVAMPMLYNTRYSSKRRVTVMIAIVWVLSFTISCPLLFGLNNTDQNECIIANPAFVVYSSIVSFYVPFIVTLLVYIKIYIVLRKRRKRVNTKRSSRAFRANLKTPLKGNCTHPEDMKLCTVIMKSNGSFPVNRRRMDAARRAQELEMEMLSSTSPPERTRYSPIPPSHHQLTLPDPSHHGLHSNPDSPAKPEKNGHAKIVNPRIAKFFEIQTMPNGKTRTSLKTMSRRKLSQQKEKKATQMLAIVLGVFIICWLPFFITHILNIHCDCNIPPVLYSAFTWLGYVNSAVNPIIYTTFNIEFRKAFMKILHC
For series [15], the target named is 5-hydroxytryptamine receptor 2A (Rattus norvegicus, UniProt P14842). The experiment in a line: Displacement of [3H]ketanserin from 5HT2A receptor in rat cortex.
Sequence of 5-hydroxytryptamine receptor 2A (P14842 whole entry): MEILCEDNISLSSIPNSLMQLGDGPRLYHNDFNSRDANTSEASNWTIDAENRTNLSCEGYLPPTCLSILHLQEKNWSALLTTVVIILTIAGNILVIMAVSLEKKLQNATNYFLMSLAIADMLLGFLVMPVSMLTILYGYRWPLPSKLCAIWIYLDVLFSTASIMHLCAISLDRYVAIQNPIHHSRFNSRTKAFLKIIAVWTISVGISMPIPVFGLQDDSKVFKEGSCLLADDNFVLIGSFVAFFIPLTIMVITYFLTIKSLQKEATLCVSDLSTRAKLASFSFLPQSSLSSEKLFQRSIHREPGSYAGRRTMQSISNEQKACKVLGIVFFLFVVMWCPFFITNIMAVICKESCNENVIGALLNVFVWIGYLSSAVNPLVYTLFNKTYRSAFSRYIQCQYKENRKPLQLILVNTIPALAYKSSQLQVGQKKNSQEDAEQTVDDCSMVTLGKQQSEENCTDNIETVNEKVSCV
For series [16], the target named is T4, Alpha-2A adrenergic receptor (Rattus norvegicus, UniProt P22909).
T4 sequence (P22909 whole entry): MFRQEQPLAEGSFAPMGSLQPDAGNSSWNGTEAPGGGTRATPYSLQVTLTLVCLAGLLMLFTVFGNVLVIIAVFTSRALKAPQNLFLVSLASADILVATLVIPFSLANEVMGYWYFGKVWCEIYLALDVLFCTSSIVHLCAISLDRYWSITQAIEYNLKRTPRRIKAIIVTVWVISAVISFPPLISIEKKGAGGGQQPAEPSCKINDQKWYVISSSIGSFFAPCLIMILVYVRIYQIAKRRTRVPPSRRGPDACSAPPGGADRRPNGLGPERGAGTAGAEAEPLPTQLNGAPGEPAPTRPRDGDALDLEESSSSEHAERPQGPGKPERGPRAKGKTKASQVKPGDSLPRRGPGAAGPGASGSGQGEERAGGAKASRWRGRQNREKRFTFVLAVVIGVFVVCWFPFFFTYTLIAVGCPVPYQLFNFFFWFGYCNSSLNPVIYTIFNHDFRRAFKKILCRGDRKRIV
Nature of the series: Displacement of [3H]RX821002 from adrenergic alpha2 receptor in rat cortex.

As for `CN1CCN(c2nc3ncccc3n3cccc23)CC1`, the pEC50 (usually −log10 of the EC50, conventionally taken in molar units) in series [1] is 6.47. For the same molecule, in [2], the pKi (as a rule, −log10 of the Ki, conventionally taken in molar units) was 8.62.

Regarding `O=C(O)CN1CCN(c2nc3cc(F)ccc3n3cccc23)CC1`, in series [3], the median effective dose (ED50) (usually the dose that gives a 50% effect, or the effect in half of the subjects) is 0.036 mg/kg. Also, the pIC50 (commonly the IC50 on a negative log10 scale, so that one unit is a factor of ten) in series [4] was 5.73. The Drug uptake entry in series [5] (BLD = below limit of detection) is on record as “BLD”. In series [6], the Kp (in general, tissue or fluid exposure divided by exposure in the circulation) is 0.03. In [7], this molecule yielded a concentration of 540 nM.

In series [8], `c1ccc2nc(N3CCNCC3)ccc2c1` [QUIPAZINE] showed a pKi of under 5.00.

For `c1ccc(CN2CCN(c3nc4ncccc4n4cccc34)CC2)cc1`, the IC50 result in series [4] is reported as “Not Active”. Moreover, the pKi in [2] was 8.66. The EC50 entry in series [9] was “Not Active”.

For `Fc1ccc2c(c1)nc(N1CCN(Cc3cnc[nH]3)CC1)c1cccn12`, the pIC50 in series [4] was 6.57. In addition, the pKi in series [8] was under 5.00; in series [12], under 5.00; in series [13], under 5.00; in series [14], under 5.00; in [15], under 5.00; in series [2], 9.17. The pKi in series [16] was under 5.00. The concentration in [10] came to 210 nM; in [5] (read-out: Drug uptake) it was 90 nM. In addition, the Kp in series [11] is 1.3; in series [6], 1. In series [7] (BLD = below limit of detection), the Cp result was “BLD”.
